Results on 2 compounds are retold here after PMC3068223 (Biochemistry, 2011).

Some results are limits rather than exact numbers.

What all share (assay type): biochemical
One assay deals with T1, purified rat MAO B (Rattus norvegicus, UniProt P19643).
T1 sequence (P19643 1-520): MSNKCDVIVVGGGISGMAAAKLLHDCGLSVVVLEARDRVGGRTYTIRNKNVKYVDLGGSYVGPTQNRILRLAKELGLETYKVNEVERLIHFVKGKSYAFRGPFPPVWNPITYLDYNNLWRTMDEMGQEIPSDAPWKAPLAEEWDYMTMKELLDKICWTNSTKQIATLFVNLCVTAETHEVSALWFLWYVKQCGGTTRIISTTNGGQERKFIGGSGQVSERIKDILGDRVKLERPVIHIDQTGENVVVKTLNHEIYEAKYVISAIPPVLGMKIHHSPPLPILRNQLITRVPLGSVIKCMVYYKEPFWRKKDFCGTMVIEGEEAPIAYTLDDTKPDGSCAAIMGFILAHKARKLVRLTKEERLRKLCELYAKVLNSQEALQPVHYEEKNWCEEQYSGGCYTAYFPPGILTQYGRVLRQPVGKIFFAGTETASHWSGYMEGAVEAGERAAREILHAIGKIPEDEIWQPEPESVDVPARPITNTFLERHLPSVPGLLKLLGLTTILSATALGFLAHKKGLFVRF
Nature of the assay: Rate of inactivation of purified rat MAO B. The settings on record: apparent pseudo-first order, 1 mM inhibitor, room temperature.

Another assay has as its target T2, purified rat MAO A (Rattus norvegicus, UniProt P21396).
T2 sequence (P21396 1-526): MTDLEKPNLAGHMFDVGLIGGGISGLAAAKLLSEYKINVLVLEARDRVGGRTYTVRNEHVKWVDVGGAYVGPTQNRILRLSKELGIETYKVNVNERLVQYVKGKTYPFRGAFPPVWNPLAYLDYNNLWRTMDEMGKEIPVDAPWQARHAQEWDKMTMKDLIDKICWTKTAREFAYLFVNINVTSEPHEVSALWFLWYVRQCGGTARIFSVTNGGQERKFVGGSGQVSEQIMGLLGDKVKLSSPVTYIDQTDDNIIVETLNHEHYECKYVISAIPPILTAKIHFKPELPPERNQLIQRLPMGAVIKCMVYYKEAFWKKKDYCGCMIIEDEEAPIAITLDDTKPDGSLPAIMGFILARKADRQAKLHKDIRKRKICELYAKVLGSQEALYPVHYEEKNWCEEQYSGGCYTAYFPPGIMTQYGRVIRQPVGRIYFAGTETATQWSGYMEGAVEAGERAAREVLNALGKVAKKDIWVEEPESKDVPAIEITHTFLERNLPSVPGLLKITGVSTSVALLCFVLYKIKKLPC
Kind of assay: Rate of inactivation of purified rat MAO A. Conditions: apparent pseudo-first order, 1 mM inhibitor, room temperature. Put shortly: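 Recombinant rat MAO A was purified from Pichia pastoris KM71, with d-amphetamine removed before kinetics. The enzyme was incubated with 1 mM test compound at room temperature, with an uninhibited control. Activity loss over time was measured spectrophotometrically with kynuramine in 50 mM potassium phosphate, pH 7.5, 0.5% reduced Triton X-100, at 25°C. Pseudo-first-order rate constants came from exponential decay fits.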

A further assay addresses T3, rat MAO B (Rattus norvegicus, UniProt P19643).
T3 sequence (P19643 1-520): T1 sequence (P19643 1-520)
Nature of the assay: Inhibition of recombinant rat MAO B in P. pastoris mitochondria. Conditions: intact yeast mitochondria.

The target of the next assay is T4, rat MAO A (Rattus norvegicus, UniProt P21396).
T4 sequence (P21396 1-526): T2 sequence (P21396 1-526)
Kind of assay: Inhibition of recombinant rat MAO A in P. pastoris mitochondria. Conditions: intact yeast mitochondria.

For assay [1], the target named is T5, MOM-bound rat MAO A (Rattus norvegicus, UniProt P21396).
T5 sequence (P21396 1-526): T2 sequence (P21396 1-526)
Kind of assay: Rate of inactivation of MOM-bound recombinant rat MAO A. Conditions: apparent pseudo-first order, 1 mM inhibitor, room temperature. An outline of the steps:
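Outer-membrane-bound rat MAO A came from Pichia pastoris KM71 mitochondria, isolated by osmotic shock, sonication and sucrose gradient. Membranes were incubated with 1 mM test compound at room temperature, with an uninhibited control. Remaining activity over time was followed spectrophotometrically at 25°C. Apparent pseudo-first-order rate constants were obtained from exponential fits of activity decay.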

In assay [2] the target is T6, MOM-bound rat MAO B (Rattus norvegicus, UniProt P19643).
T6 sequence (P19643 1-520): T1 sequence (P19643 1-520)
Nature of the assay: Rate of inactivation of MOM-bound recombinant rat MAO B. The settings on record: apparent pseudo-first order, 1 mM inhibitor, room temperature.

The target in assay [3] is T5, MOM-bound rat MAO A. Kind of assay: Protease treatment of yeast recombinant MOM-bound rat MAO A. Conditions: protease:protein 1:5 (w/w), room temperature. An outline of the steps: (§1)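 Rat MAO A or MAO B was expressed in Pichia pastoris KM71. Outer membranes were isolated by osmotic shock, mild sonication and a 30–55% sucrose gradient. Membranes were incubated at room temperature with trypsin or β-chymotrypsin at a 1:5 (w/w) protease:protein ratio. Timed samples were quenched with 1 mM PMSF (final). Residual activity was measured spectrophotometrically as product formation at 25°C.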

For assay [4], the target named is T6, MOM-bound rat MAO B. Kind of assay: Protease treatment of yeast recombinant MOM-bound rat MAO B. The settings on record: protease:protein 1:5 (w/w), room temperature. Put shortly: as §1
A further assay deals with T7, MAO A (Rattus norvegicus, UniProt P21396).
T7 sequence (P21396 1-526): T2 sequence (P21396 1-526)
Nature of the assay: Protease treatment of rat liver mitochondria, MAO A activity. Conditions: protease:protein 1:5 (w/w), room temperature. An outline of the steps: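 Rat liver mitochondria were isolated from a perfused Sprague-Dawley rat liver and purified on 30% Percoll. They were incubated at room temperature with trypsin at a 1:5 (w/w) protease:protein ratio. Samples taken over time were quenched with 1 mM PMSF (final). MAO A activity was measured polarographically as O2 uptake with serotonin in 50 mM potassium phosphate, pH 7.5, at 25°C.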

With `C#CCN(C)Cc1ccccc1` [Pargyline, pargyline], the “k (inactivation) MAO B (Purified)” value on purified rat MAO B is on record as “too fast to measure”. The “k (inactivation) MAO A (Purified)” value at purified rat MAO A worked out at 9.4 ± 1.1 s⁻¹. Moreover, the “inhibition of rat MAO B in intact mitochondria” value on rat MAO B is on record as “functions as an inhibitor with either enzyme”. Also, the “inhibition of rat MAO A in intact mitochondria” value at rat MAO A is recorded as “functions as an inhibitor with either enzyme”. Further, the “k (inactivation) MAO A (MOM)” value on MOM-bound rat MAO A [1] amounted to 44.8 ± 6.2 s⁻¹. The “k (inactivation) MAO B (MOM)” value at MOM-bound rat MAO B [2] was “too fast to measure”.
For trypsin, at MOM-bound rat MAO A [3], the “inactivation of yeast recombinant MOM-bound rat MAO A by protease” value is recorded as “sensitive to trypsin”. Besides, the “inactivation of yeast recombinant MOM-bound rat MAO B by protease” value on MOM-bound rat MAO B [4] is “no observable inactivation”. For the same compound, the “MAO A activity lost” value on MAO A is recorded as over 90%.
